Results on 32 compounds are retold here after ChEMBL document CHEMBL4043167, “Identification of pyrazolopyrimidine arylsulfonamides as CC-chemokine receptor 4 (CCR4) antagonists” (Bioorg Med Chem, 2017).

The nature of series [1]: Lipophilicity, log D of the compound by chromatographic analysis. The class given is physicochemical. In a few lines:
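Chromatographic logD measured at pH 7.4 (chromlogD7.4).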

Series [2] is described as follows: Kinetic solubility of the compound by chemiluminescent nitrogen detection assay. The following applies: read-out: Kinetic_solubility. The class given is physicochemical.
In series [3] the target is T1, C-C chemokine receptor type 4 (Homo sapiens, UniProt P51679).
T1 sequence (P51679 whole entry): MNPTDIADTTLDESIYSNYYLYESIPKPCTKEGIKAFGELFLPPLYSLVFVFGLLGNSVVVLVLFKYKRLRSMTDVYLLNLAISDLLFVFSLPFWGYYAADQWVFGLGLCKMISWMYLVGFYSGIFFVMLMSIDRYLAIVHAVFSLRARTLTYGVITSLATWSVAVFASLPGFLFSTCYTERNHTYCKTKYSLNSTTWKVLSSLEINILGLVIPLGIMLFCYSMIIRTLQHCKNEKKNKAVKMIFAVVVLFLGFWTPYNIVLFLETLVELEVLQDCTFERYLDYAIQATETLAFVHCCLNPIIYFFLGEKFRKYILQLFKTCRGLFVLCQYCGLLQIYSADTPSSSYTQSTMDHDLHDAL
As to the kind of experiment: Antagonist activity at human recombinant CCR4 receptor expressed in CHO cell membranes by [35S]GTPgammaS binding assay. In kind it is functional. (In general: Binding of GTPγS marks nucleotide exchange on a G protein.)

Series [4] is described as follows: Oral bioavailability in Sprague Dawley (crl:CD(SD)) rat at 1 mg/kg by LCMS/MS method. In kind it is ADME, organism-based. The following applies: in vivo. In a few lines: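 Rat given an oral dose of 1 mg/kg, with a 1 mg/kg IV dose for comparison; oral bioavailability calculated.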
In series [5] the target is T2, C-C chemokine receptor type 4 (Homo sapiens) (UniProt P51679).
T2 sequence (whole entry): T1 sequence (P51679 whole entry)
Description: (§1) Antagonist activity at CCR4 receptor in human whole blood assessed as F-actin polymerization after 30 mins by FACS-based flow cytometric analysis. For orientation: Flow cytometry measures light scatter and fluorescence of single cells or particles in a stream.

A further series relates to Rattus norvegicus. Description: Clearance in Sprague Dawley (crl:CD(SD)) rat at 1 mg/kg, iv by LCMS/MS method. The following applies: in vivo. In kind it is ADME, organism-based. In outline: (§2)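 Rat given a single IV dose of 1 mg/kg; blood clearance, half-life and volume of distribution derived from the IV profile.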
A further series concerns the target albumin (Homo sapiens, UniProt P02768). Description: Binding affinity to HSA. In kind it is ADME. The following applies: human serum albumin (HSA), read-out: PB (converted).
Series [6] is described as follows: Half life in Sprague Dawley (crl:CD(SD)) rat at 1 mg/kg, iv by LCMS/MS method. In kind it is ADME, organism-based. The following applies: in vivo. In outline:
as §2

Series [7] is described as follows: Volume of distribution at steady state in Sprague Dawley (crl:CD(SD)) rat at 1 mg/kg, iv by LCMS/MS method. In kind it is ADME, organism-based. The following applies: in vivo, read-out: Vdss. In a few lines:
as §2

A further series deals with Canis familiaris. As to the kind of experiment: Clearance in Beagle dog at 0.5 mg/kg by LCMS/MS method. The following applies: in vivo.
The nature of series [8]: Oral bioavailability in Beagle dog at 1 mg/kg by LCMS/MS method. In kind it is ADME, organism-based, Canis lupus familiaris. The following applies: in vivo.
The nature of series [9]: Volume of distribution at steady state in Beagle dog at 1 mg/kg by LCMS/MS method. The following applies: in vivo, read-out: Vdss. The class given is ADME, organism-based, Canis lupus familiaris.
A short description of series [10]: Clearance in human microsomes. In kind it is ADME, Microsome.
A short description of series [11]: Half life in Beagle dog at 1 mg/kg by LCMS/MS method. In kind it is ADME, organism-based, Canis lupus familiaris. The following applies: in vivo.
For series [12], the target named is T1, C-C chemokine receptor type 4. The description is as §1. The following applies: read-out: pA2 (converted).
Series [13] is described as follows: Clearance in rat microsomes. In kind it is ADME, Microsome.
The nature of series [14]: Clearance in dog microsomes. The class given is ADME, Canis lupus familiaris, Microsome.

≈ marks a conversion by molar mass, not a printed value. Calls of active or inactive are those of the source. No cut-off for these calls is given here.

albumin, sequence (P02768 whole entry): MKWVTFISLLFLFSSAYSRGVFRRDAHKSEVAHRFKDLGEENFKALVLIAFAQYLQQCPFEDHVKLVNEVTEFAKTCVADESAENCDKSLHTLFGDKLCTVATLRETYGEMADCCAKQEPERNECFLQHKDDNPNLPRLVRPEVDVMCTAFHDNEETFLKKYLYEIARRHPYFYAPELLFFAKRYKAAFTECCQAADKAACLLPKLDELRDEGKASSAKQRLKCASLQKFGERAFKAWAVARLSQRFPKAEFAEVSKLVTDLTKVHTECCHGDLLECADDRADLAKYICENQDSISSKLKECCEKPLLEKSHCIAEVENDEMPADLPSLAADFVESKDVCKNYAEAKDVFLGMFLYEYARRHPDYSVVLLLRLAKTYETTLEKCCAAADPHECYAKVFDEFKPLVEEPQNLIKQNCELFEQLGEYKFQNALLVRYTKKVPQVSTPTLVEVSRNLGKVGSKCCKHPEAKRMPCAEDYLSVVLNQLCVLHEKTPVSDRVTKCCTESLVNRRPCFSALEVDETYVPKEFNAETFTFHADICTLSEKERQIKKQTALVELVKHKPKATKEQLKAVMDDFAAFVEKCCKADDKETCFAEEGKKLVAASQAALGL

In series [1], `Cn1ncc2c(NS(=O)(=O)c3cccc(Cl)c3Cl)cccc21` displayed a chromatographic logD of 3.2. The solubility kinetic in series [2] amounted to 170 µM (≈ 60.6 µg/mL). Further, the IC50 in series [3] was 3160 nM.
The corresponding values for `Cn1nc(NS(=O)(=O)c2cccc(Cl)c2Cl)c2ccccc21` are 4.6, 124 µM (≈ 44.2 µg/mL) and 2000 nM.
The corresponding values for `COc1nn(CCN(C)C)c2ncnc(NS(=O)(=O)c3cccc(Cl)c3Cl)c12` are 1.6, 358 µM (≈ 159 µg/mL) and 3980 nM.
With `COc1cccc2c1c(NS(=O)(=O)c1cccc(Cl)c1Cl)nn2C`, the solubility kinetic in [2] turned out to be 288 µM (≈ 111 µg/mL). In [4], this compound yielded a bioavailability of 24%. In addition, the pA2 entry in series [5] is “inactive”. Besides, the clearance with Rattus norvegicus was 17 mL/min/kg. Further, the fraction unbound on albumin was 0.023. Moreover, the half-life in series [6] was 1.2 h. In series [7], the Vd turned out to be 0.5 L/kg.
In series [1], `COc1nn(CC(=O)O)c2ncnc(NS(=O)(=O)c3cccc(Cl)c3Cl)c12` showed a chromatographic logD of 0.8. For the same compound, in series [2], the solubility kinetic was at least 483 µM. For the same compound, the IC50 in series [3] is 200 nM.
In series [1], `COCCNc1nc(NS(=O)(=O)c2cccc(Cl)c2Cl)c2c(OC)nn(C)c2n1` showed a chromatographic logD of 3.3. For the same compound, in series [2], the solubility kinetic is at least 441 µM. Moreover, in series [3], the 50% inhibitory concentration (IC50) was 7940 nM.
Regarding `COc1nn(C)c2nc(N(C)C)nc(NS(=O)(=O)c3cccc(Cl)c3Cl)c12`, in [1], the chromatographic logD stood at 4. For the same compound, the solubility kinetic in series [2] was at least 626 µM. Further, the half-maximal inhibitory concentration (IC50) in series [3] was 631 nM.
Consider `CCNc1nc(NS(=O)(=O)c2cccc(Cl)c2Cl)c2c(OC)nn(C)c2n1`, for which, in [1], the chromatographic logD was 4.2. In addition, the solubility kinetic in [2] was 219 µM (≈ 94.5 µg/mL). In addition, the IC50 in series [3] was 251 nM.
In series [1], `COc1ccc(COc2nc(Br)cnc2NS(=O)(=O)c2ccc(C)cc2)cc1OCCN(C)C` yielded a chromatographic logD of 3.1. Also, the solubility kinetic in series [2] was 309 µM (≈ 170 µg/mL).
The compound `COc1nn(C)c2nc(N)nc(NS(=O)(=O)c3cccc(Cl)c3Cl)c12` returned a chromatographic logD in [1] of 2.4. Moreover, the solubility kinetic in series [2] is at least 649 µM. Besides, the IC50 in series [3] is 316 nM.
In the same order, the values of `COCCOc1nn(C)c2ncnc(NS(=O)(=O)c3cccc(Cl)c3Cl)c12` are 2.3, at least 463 µM and 794 nM.
The corresponding values for `COc1nn(CC(N)=O)c2ncnc(NS(=O)(=O)c3cccc(Cl)c3Cl)c12` are 1.1, at least 490 µM and 501 nM.
With `COc1nn(C2COC2)c2ncnc(NS(=O)(=O)c3cccc(Cl)c3Cl)c12`, the chromatographic logD in series [1] turned out to be 2.1. The solubility kinetic in [2] worked out at 142 µM (≈ 61.1 µg/mL). For the same compound, the half-inhibitory concentration (IC50) in series [3] was 251 nM.
In the same order, the values of `COc1nn(C)c2nc(NC3COC3)nc(NS(=O)(=O)c3cccc(Cl)c3Cl)c12` are 2.2, at least 712 µM and 10000 nM.
In the same order, the values of `Cn1ncc2c(NS(=O)(=O)c3cccc(Cl)c3Cl)ccnc21` are 1.7, at least 310 µM and 12600 nM.
For the compound `COc1ccc2c(cnn2C)c1NS(=O)(=O)c1cccc(Cl)c1Cl`, the chromatographic logD in series [1] is 5. Also, the solubility kinetic in series [2] stood at 175 µM (≈ 67.6 µg/mL). Also, in [3], the 50% inhibitory concentration (IC50) was 10000 nM.
The corresponding values for `Cn1ncc2c(NS(=O)(=O)c3cccc(Cl)c3Cl)ncnc21` are 1.7, 476 µM (≈ 171 µg/mL) and 1260 nM.
In the same order, the values of `CNc1nc(NS(=O)(=O)c2cccc(Cl)c2Cl)c2c(OC)nn(C)c2n1` are 3.2, 376 µM (≈ 157 µg/mL) and 79.4 nM.
On to `COc1nn(C)c2cccc(NS(=O)(=O)c3cccc(Cl)c3Cl)c12`, for which the chromatographic logD in series [1] was 6.5. Moreover, the solubility kinetic in series [2] was 80 µM (≈ 30.9 µg/mL). In addition, the IC50 in series [3] is 794 nM.
For `CNC(=O)Cn1nc(OC)c2c(NS(=O)(=O)c3cccc(Cl)c3Cl)ncnc21`, the chromatographic logD in series [1] was 1.3. For the same compound, in [2], the solubility kinetic was at least 509 µM. Besides, in [3], the IC50 was 631 nM.
In the same order, the values of `COc1nn(C)c2nc(C)nc(NS(=O)(=O)c3cccc(Cl)c3Cl)c12` are 3.4, at least 557 µM and 631 nM.
The corresponding values for `COCCn1nc(OC)c2c(NS(=O)(=O)c3cccc(Cl)c3Cl)ncnc21` are 2.6, at least 442 µM and 316 nM.
In the case of `COc1nn(C)c2ncnc(NS(=O)(=O)c3cccc(Cl)c3Cl)c12`, the results for the clearance with Canis familiaris and in the series with Rattus norvegicus were 4 mL/min/kg and 2 mL/min/kg, respectively. Further, the chromatographic logD in series [1] worked out at 2.4. Also, the solubility kinetic in [2] is at least 581 µM. Moreover, the bioavailability in series [4] was 62%; in series [8], 100%. Further, the Vd in series [9] and in [7] was 0.3 L/kg throughout. In addition, the results for the CL in [10], in [13] and in series [14] were below 0.53 mL/min/g, 0.58 mL/min/g and 0.65 mL/min/g, respectively. In addition, the half-maximal inhibitory concentration (IC50) in series [3] is 63.1 nM. Further, the half-life in series [11] was 0.6 h; in [6], 1.9 h. The Kb in [12] was above 6310 nM. The fraction unbound on albumin is 0.015.
With `COc1nn(C(C)C)c2ncnc(NS(=O)(=O)c3cccc(Cl)c3Cl)c12`, in [1], the chromatographic logD stood at 4.5. Moreover, in series [2], the solubility kinetic was 404 µM (≈ 168 µg/mL). Besides, in [3], the IC50 was 251 nM.
The corresponding values for `COc1nc(NS(=O)(=O)c2cccc(Cl)c2Cl)c2c(OC)nn(C)c2n1` are 1.9, 148 µM (≈ 61.9 µg/mL) and 794 nM.
In series [1], `COc1nn(C)c2ncnc(NS(=O)(=O)c3ccc(Cl)s3)c12` came in with a chromatographic logD of 1.6. Moreover, the solubility kinetic in series [2] is at least 538 µM. In addition, in series [3], the IC50 is 79.4 nM. The Kb in [12] is above 6310 nM. Moreover, at albumin, the fraction unbound was 0.023.
Take `CCn1[nH]c2ncnc(NS(=O)(=O)c3cccc(Cl)c3Cl)c2c1=O`: the chromatographic logD in series [1] came to 1.2. For the same compound, in series [2], the solubility kinetic is at least 383 µM. Besides, the concentration for half-maximal inhibition (IC50) in series [3] is above 31600 nM.
The corresponding values for `O=S(=O)(Nc1ncnc2[nH]nc(O)c12)c1cccc(Cl)c1Cl` are 0.8, at least 234 µM and 15800 nM.
On to `COc1nn(C)c2nc(NC(C)C)nc(NS(=O)(=O)c3cccc(Cl)c3Cl)c12`, for which the chromatographic logD in series [1] was determined as 5.2. Also, the solubility kinetic in series [2] is at least 551 µM. For the same compound, in series [3], the half-inhibitory concentration (IC50) was 3160 nM.
In the same order, the values of `COc1n[nH]c2ncnc(NS(=O)(=O)c3cccc(Cl)c3Cl)c12` are 1.8, 402 µM (≈ 150 µg/mL) and 158 nM.
Consider `COc1nn(C)c2nc(NCCN(C)C)nc(NS(=O)(=O)c3cccc(Cl)c3Cl)c12`, for which the chromatographic logD in [1] was 1.4. Also, in [2], the solubility kinetic was at least 444 µM. The half-inhibitory concentration (IC50) in series [3] is above 31600 nM.
In the same order, the values of `CCOc1n[nH]c2ncnc(NS(=O)(=O)c3cccc(Cl)c3Cl)c12` are 2.3, at least 438 µM and 794 nM.

Usually chromatographic logD stands for lipophilicity estimated from chromatographic retention. Low values mean lower lipophilicity, high ones higher lipophilicity. As a reminder, the IC50 is the point on the concentration scale where inhibition reaches its midpoint. As usually defined, the bioavailability is dose-corrected exposure relative to a reference, in per cent. One may read the clearance as the volume of plasma or blood freed of the substance per unit of time. In general, half-life refers to how long it takes for the measured level to halve. Read a low half-life as rapid decline.
